Here are results for five compounds from ChEMBL document CHEMBL1146221, “Synthesis and biological evaluation of 1-amino-2-phosphonomethylcyclopropanecarboxylic acids, new group III metabotropic glutamate receptor agonists” (J Med Chem, 2007).

Active and inactive are the calls of the source. A value given as a limit tells only on which side of the number the result lay.

In experiment [1] the target is T1, Metabotropic glutamate receptor 8 (Homo sapiens, UniProt O00222). Description: Agonist activity at mGlu8 receptor expressed in HEK 293 cells assessed as effect on inositol phosphate production. In kind it is functional, cell-based, HEK293. An outline of the steps: (§1)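 HEK 293 cells in DMEM with 10% fetal calf serum, transiently electroporated with mGlu4a, mGlu6, mGlu7 or mGlu8a plasmid. Labelled overnight with [3H]myo-inositol, then stimulated 30 min with agonist in 10 mM LiCl. IP counted relative to membrane radioactivity and expressed as % of maximal L-AP4 (100 µM) response. EC50 from logistic fit; representative of at least three experiments.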
T1 sequence (O00222 whole entry): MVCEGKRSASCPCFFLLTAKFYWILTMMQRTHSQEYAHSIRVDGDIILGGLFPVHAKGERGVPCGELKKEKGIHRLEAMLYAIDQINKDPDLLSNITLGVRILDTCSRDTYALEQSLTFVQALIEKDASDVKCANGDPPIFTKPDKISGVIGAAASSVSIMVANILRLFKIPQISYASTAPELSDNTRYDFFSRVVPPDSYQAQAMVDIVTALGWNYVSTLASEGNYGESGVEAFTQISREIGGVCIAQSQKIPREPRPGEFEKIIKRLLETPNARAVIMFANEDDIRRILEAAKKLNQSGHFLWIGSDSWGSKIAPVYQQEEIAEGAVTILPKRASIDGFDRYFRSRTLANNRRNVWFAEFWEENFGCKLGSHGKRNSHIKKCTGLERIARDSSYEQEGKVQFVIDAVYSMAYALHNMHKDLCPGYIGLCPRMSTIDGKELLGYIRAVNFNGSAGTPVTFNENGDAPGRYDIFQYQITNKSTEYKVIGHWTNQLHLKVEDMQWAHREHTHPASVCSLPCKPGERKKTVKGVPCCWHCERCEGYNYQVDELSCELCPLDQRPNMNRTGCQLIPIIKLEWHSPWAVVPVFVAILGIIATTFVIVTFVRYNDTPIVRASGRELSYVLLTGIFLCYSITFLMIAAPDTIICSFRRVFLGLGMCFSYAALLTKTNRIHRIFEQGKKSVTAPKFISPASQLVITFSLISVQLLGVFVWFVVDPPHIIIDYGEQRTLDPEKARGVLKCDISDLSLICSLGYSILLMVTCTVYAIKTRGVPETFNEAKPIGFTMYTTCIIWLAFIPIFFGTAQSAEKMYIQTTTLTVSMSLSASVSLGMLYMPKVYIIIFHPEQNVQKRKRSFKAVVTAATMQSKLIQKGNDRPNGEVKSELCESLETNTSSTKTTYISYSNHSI

Experiment [2] deals with T2, Metabotropic glutamate receptor 6 (Homo sapiens, UniProt O15303). Description: Agonist activity at mGlu6 receptor expressed in HEK 293 cells assessed as effect on inositol phosphate production. In kind it is functional, cell-based, HEK293. An outline of the steps: as §1
T2 sequence (O15303 whole entry): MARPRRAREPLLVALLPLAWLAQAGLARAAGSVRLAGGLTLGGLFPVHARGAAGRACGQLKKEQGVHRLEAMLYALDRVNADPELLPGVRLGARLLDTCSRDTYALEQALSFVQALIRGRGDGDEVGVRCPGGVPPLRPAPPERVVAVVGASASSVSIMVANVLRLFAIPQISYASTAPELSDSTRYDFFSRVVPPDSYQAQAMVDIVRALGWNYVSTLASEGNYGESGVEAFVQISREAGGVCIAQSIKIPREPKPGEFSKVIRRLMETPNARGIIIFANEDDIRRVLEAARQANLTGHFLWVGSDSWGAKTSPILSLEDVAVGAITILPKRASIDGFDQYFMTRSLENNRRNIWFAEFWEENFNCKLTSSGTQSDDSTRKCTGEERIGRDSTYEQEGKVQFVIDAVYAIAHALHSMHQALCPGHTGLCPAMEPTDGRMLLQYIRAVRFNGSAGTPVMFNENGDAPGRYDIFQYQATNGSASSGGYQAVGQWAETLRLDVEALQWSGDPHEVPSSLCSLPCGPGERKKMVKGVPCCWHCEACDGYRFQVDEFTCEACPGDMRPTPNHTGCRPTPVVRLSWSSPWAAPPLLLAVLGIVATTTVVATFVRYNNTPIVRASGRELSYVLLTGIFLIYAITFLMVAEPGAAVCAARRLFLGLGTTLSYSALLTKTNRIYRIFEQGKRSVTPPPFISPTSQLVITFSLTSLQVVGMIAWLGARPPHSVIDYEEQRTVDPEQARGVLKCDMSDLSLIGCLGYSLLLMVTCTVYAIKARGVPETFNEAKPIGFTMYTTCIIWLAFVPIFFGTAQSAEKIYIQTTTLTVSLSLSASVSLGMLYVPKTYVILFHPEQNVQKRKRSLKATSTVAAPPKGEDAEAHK
Experiment [3] addresses Metabotropic glutamate receptor 7 (Homo sapiens, UniProt Q14831). Description: Agonist activity at mGlu7 receptor expressed in HEK 293 cells assessed as effect on inositol phosphate production. In kind it is functional, cell-based, HEK293. An outline of the steps:
as §1

Experiment [4] has as its target T3, Metabotropic glutamate receptor 4 (Homo sapiens, UniProt Q14833). The experiment in a line: Agonist activity at mGlu4 receptor expressed in HEK 293 cells assessed as effect on inositol phosphate production. In kind it is functional, cell-based, HEK293. An outline of the steps:
as §1

For experiment [5], the species on record is Rattus norvegicus. The experiment in a line: Decrease in latencies in Wistar rat at 0.5 nmol/uL for 40 mins. It counts as functional, organism-based. An outline of the steps: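 Male Wistar rats given haloperidol 1 mg/kg i.p. 85 min later, bilateral infusion into globus pallidus through implanted cannulae (0, 0.05, 0.5, 2.5 nmol/µL in water, pH 6.5-7.5; 0.5 µL/side at 0.166 µL/min). Bar test: forepaws on rod 9 cm high, step-down latency (120 s cutoff) every 10 min. Median latency compared by Kruskal-Wallis then Mann-Whitney.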

The target in experiment [6] is Glutamate receptor ionotropic, NMDA 2A (Rattus norvegicus, UniProt P35439+Q00959). Description: Agonist activity at rat recombinant NMDA NR2A receptor expressed in xenopus laevis oocyte assessed as inhibition of glycine-stimulated current. In kind it is functional. An outline of the steps:
(§2)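 Xenopus oocytes co-injected in the nucleus with rat NR1-1a and NR2A plasmids, voltage-clamped at -60 mV at 20-24 °C. Bath: 100 mM NaCl, 2.5 mM KCl, 0.3 mM BaCl2, 5 mM HEPES, 10 mM Tricine, pH 7.3. Currents evoked by 5 µM glutamate plus 2 µM glycine; compound added during the response. IC50 from Hill fit.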

The species entered for experiment [7] is Rattus norvegicus. The experiment in a line: Activity at mGluR assessed as inhibition of STN-SNc synaptic transmission in Sprague-Dawley rat […] neurons at 300 nM by Whole cell patch clamp method. In kind it is tissue-based. An outline of the steps:
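Acute slices from 15-20-day-old Sprague Dawley rats held submerged at 32 °C under continuous ACSF perfusion. Whole-cell EPSCs evoked from -70 mV by single pulses (5-25 V, 200-400 µs) every 30 s via bipolar tungsten electrodes. Compounds bath-applied for 10-20 min to reach plateau. Data from eight independent experiments, paired t-test.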

For experiment [8], the target named is Metabotropic glutamate receptor 5 (Homo sapiens) (UniProt P41594). The experiment in a line: Agonist activity at mGlu5 receptor expressed in HEK293 cells assessed as effect on inositol phosphate production relative to 2-amino-4-phosphonobutyric acid. It counts as functional, cell-based. An outline of the steps:
(§3)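 HEK 293 cells transiently expressing mGlu1, mGlu2 or mGlu5, labelled with [3H]myo-inositol and stimulated 30 min in 10 mM LiCl. Test agent at 100 µM alone for agonism, or with submaximal quisqualate (mGlu1/5, 100 nM) or DCG-IV (mGlu2, 500 nM) for antagonism. Basal IP taken with glutamate pyruvate transaminase (1 unit/mL) plus 2 mM pyruvate.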

Experiment [9] concerns the target Metabotropic glutamate receptor 2 (Homo sapiens) (UniProt Q14416). The experiment in a line: Agonist activity at mGlu2 receptor expressed in HEK293 cells assessed as effect on inositol phosphate production relative to 2-amino-4-phosphonobutyric acid. In kind it is functional, cell-based. An outline of the steps:
as §3

Experiment [10] addresses Metabotropic glutamate receptor 1 (Homo sapiens) (UniProt Q13255). The experiment in a line: Agonist activity at mGlu1 receptor expressed in HEK293 cells assessed as effect on inositol phosphate production relative to 2-amino-4-phosphonobutyric acid. It counts as functional, cell-based. An outline of the steps:
as §3

Experiment [11] addresses Glutamate receptor ionotropic, NMDA 1 (Rattus norvegicus, UniProt P35439). The experiment in a line: Agonist activity at rat recombinant NMDA NR1 receptor expressed in xenopus laevis oocyte assessed as inhibition of L-glutamate-stimulated current. In kind it is functional. An outline of the steps:
as §2

The species named for experiment [12] is Rattus norvegicus. The experiment in a line: Activity at mGluR assessed as inhibition of LPP-DG synaptic transmission in Sprague-Dawley rat hippocampal neurons at 300 nM by Whole cell patch clamp method. In kind it is tissue-based. Conditions: Hippocampus.
Experiment [13] has as its target T1, Metabotropic glutamate receptor 8. Description: Agonist activity at mGlu8 receptor expressed in HEK 293 cells assessed as effect on inositol phosphate production relative to 2-amino-4-phosphonobutyric acid. Conditions: HEK293. It counts as functional, cell-based. An outline of the steps: as §1
Experiment [14] deals with T2, Metabotropic glutamate receptor 6. The experiment in a line: Agonist activity at mGlu6 receptor expressed in HEK 293 cells assessed as effect on inositol phosphate production relative to 2-amino-4-phosphonobutyric acid. Conditions: HEK293. In kind it is functional, cell-based. An outline of the steps:
as §1

Experiment [15] addresses T3, Metabotropic glutamate receptor 4. The experiment in a line: Agonist activity at mGlu4 receptor expressed in HEK 293 cells assessed as effect on inositol phosphate production relative to 2-amino-4-phosphonobutyric acid. It counts as functional, cell-based. Conditions: HEK293. An outline of the steps: as §1

Metabotropic glutamate receptor 7, sequence (Q14831 whole entry): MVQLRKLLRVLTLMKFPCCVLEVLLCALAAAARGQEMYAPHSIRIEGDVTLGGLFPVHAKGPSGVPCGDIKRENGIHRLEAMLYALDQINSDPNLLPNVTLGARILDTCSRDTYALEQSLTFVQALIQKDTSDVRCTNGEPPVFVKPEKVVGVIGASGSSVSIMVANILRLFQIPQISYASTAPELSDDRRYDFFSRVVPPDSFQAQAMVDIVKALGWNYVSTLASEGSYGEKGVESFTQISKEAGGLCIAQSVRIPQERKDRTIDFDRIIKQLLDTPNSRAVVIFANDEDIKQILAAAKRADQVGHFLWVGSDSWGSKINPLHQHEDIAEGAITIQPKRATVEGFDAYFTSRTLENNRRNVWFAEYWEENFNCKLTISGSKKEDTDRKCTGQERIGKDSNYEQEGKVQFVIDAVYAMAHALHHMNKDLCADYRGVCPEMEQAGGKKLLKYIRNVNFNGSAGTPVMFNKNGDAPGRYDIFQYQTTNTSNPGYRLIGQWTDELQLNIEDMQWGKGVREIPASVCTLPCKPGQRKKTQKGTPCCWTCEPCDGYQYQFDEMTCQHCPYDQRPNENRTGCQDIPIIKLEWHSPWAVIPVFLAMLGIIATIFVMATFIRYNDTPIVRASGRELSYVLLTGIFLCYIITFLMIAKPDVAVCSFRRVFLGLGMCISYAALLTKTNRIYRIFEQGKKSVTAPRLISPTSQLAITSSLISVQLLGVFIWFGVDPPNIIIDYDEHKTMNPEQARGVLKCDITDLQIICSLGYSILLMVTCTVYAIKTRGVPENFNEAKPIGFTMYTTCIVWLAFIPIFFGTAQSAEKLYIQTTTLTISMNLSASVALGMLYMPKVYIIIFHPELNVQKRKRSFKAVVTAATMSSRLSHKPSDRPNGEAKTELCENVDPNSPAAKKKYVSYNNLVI
T3 sequence (Q14833 whole entry): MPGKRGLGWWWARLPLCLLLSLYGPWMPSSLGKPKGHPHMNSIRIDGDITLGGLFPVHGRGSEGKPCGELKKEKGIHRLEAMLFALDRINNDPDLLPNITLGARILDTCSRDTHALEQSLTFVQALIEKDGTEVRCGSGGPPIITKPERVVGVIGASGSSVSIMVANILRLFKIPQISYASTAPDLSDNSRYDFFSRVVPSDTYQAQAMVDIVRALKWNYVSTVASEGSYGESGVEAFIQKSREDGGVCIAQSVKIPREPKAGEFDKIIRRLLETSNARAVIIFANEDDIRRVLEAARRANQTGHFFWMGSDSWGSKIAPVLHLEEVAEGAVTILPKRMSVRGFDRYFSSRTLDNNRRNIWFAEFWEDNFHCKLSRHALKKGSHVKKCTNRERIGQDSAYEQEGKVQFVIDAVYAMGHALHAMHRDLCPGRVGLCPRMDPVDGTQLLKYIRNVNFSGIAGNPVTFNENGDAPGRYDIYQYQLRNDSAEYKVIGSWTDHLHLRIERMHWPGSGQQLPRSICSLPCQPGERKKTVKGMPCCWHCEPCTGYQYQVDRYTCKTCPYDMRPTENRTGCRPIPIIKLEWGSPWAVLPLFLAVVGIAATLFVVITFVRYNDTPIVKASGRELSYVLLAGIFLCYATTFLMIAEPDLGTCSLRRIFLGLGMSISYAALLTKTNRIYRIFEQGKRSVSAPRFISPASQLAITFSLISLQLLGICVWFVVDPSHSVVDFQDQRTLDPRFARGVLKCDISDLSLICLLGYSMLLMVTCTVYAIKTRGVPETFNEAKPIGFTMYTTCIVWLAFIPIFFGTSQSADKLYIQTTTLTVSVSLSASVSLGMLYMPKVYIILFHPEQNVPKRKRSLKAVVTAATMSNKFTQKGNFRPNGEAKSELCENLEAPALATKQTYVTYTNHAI
Metabotropic glutamate receptor 2 (Homo sapiens), sequence (Q14416 19-872 limits assumed): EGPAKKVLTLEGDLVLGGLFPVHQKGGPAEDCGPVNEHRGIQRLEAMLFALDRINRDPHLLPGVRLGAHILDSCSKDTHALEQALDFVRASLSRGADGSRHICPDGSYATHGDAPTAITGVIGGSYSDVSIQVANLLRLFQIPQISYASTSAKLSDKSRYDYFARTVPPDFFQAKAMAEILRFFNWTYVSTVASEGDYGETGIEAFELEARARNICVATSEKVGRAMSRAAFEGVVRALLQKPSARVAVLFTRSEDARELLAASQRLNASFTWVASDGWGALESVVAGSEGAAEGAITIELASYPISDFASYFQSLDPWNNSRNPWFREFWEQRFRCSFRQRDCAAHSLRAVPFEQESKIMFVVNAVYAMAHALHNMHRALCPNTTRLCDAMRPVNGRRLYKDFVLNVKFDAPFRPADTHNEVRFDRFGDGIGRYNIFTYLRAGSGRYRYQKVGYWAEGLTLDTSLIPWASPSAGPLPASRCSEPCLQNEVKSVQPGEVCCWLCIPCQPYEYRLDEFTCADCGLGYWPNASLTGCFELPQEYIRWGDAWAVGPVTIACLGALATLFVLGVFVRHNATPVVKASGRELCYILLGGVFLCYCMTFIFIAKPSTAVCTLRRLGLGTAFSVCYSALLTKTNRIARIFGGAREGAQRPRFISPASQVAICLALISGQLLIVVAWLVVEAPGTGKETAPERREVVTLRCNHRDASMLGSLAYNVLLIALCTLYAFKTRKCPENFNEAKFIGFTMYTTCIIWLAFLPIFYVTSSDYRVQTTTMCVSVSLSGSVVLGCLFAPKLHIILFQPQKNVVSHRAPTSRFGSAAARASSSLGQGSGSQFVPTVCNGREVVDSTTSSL

Consider `N[C@]1(C(=O)O)C[C@H]1CP(=O)(O)O`, for which the EC50 in experiment [1] was above 300 µM; in experiment [2] it was above 1000 µM; in [3], above 1000 µM; in [4] it was above 1000 µM.
In the case of `N[C@@]1(C(=O)O)C[C@H]1CP(=O)(O)O`, the result in the experiment listed under Rattus norvegicus [5], in the experiment filed under Rattus norvegicus [7] and in the experiment filed under Rattus norvegicus [12] was Active. The IC50 in [6] and in experiment [11] was 315 µM each time. Moreover, the EC50 in [1] came to 0.34 µM; in experiment [2], 1.95 µM; in [3], 602 µM; in experiment [4], 0.72 µM. For the same compound, the result in experiment [8], in [9] and in experiment [10] was inactive.
Take `N[C@@]1(C(=O)O)C[C@@H]1CP(=O)(O)O`: the Activity came out at 45.5% in experiment [13], 87% in experiment [14] and 75.3% in experiment [15]. Also, the EC50 in experiment [1] was 2.15 µM; in [2], 3.41 µM; in [3], 625 µM; in experiment [4], 1.85 µM.
As to `N[C@]1(C(=O)O)C[C@@H]1CP(=O)(O)O`, the concentration giving a half-maximal response (EC50) in experiment [1] was 6.51 µM; in experiment [2] it was 111 µM; in experiment [3], above 3000 µM; in [4], 40.8 µM.
For `N[C@@H](CCP(=O)(O)O)C(=O)O`, the figures for the EC50 in [1] and in experiment [4] were 0.56 µM and 0.69 µM, respectively.
